Assay: Toxicity liver stage against HepG2, at 10uM
Type: cell-based
Parameters: test concentration 10 uM, cell line HepG2-A16-CD81EGFP
Details: human, HepG2-A16-CD81EGFP cells; read-out: INHIBITION
Procedure, shortened: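 Uninfected HepG2-A16-CD81EGFP cells, 3 × 10^3 per well, 1536-well, plated on prespotted compound at 10 μM final, parasite-free screening media added to match infected plates; puromycin 10 μM positive, DMSO 0.5% negative; run in parallel with 48 h PbLuc assay at 37 °C, 5% CO2; viability by CellTiter-Glo luminescence, normalized to controls.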

SMILES | cytotoxicity at 10 µM [%]
O=C(Nc1cc(C(F)(F)F)c[nH]c1=O)c1ccco1 | -8.28
Fc1ccc(-c2c[nH]c([C@@H]3COCCN3)n2)cc1 | -0.0368
COCc1cc(C[C@@H]2CC[C@H](O)[C@@H](CN(C)C)O2)no1 | 12
COc1cccc2ccn(CC(=O)NCCC(C)C)c12 | -43.3
COc1ccc(CNC(=O)CCCc2nnc3ccc(OC)nn23)cc1 | -5.36
Cc1cc(C)nc(NC(=O)NCCCSc2nncn2C)n1 | 1.74
O=C(N[C@]12CC1CN(C(=O)c1ccco1)C2)c1ccco1 (stereo partly specified) | -0.479
O=C(NCC1CC1)C1CCC2(CCN(C(=O)c3cnccn3)CC2)O1 (stereo unspecified) | -9.28
CCC(=O)N1CC[C@H](O)[C@@H]1Cc1ccccc1 | 0.081
Cc1noc([C@]23COC[C@H]2CN(C(=O)C2CCOCC2)C3)n1 | 9.46
Cc1n[nH]c2c1C(c1ccc3c(c1)OCO3)SCC(=O)N2 (stereo unspecified) | 3.46
CC(C)C(=O)Nc1cccc(C(=O)Nc2ccccn2)c1 | -2.37
Cc1nn(C)cc1CN(C)C(=O)c1ccccn1 | 4.12
CCC(CC)CN1CCN(CC(=O)Nc2ccc3nsnc3c2)CC1 | -13.8
O=C(O)c1ccnc2c(Br)cccc12 | 8.02
CCCn1ncc(C(=O)NC(C)c2c(C)nn(CC)c2C)c1C (stereo unspecified) | 9.91
CNc1cnc(CC2COCCN(Cc3ccccc3)C2)cn1 (stereo unspecified) | 10.9
O=S(=O)(c1ccccc1)N1CCOCC(Cc2cccnc2)C1 (stereo unspecified) | 0.812
Cc1cc(C(=O)N2CCC(O)(Cn3c(C)cc4ccncc43)CC2)on1 | 9.55

SMILES | cytotoxicity at 10 µM [%]
Cc1cc(C)n(CC(=O)N2CCCC2c2cc3cccnc3[nH]2)n1 (stereo unspecified) | 3.94
COc1ccccc1C(=O)N1C[C@@H]2CCCCN(CC(N)=O)[C@@H]2C1 | -4.43
COc1ccc(CC2CN(C(=O)c3coc(C)n3)CCO2)cc1 (stereo unspecified) | 3.8
Cc1nccnc1CCC1COCCN1C(=O)CCc1c(C)noc1C (stereo unspecified) | 5.7
NCc1cnn(-c2ccccc2C(=O)N2CCCC(C(N)=O)C2)c1 (stereo unspecified) | 1.2
CC(=O)Nc1nc(C2CCCN(C(=O)CN(C)C)C2)cs1 (stereo unspecified) | -43.4
Cc1cnc(-c2nc(NC3CC3)ncc2-c2cc(C)no2)cn1 | -21.3
NC(=O)CN1CCCC(Cc2ccc(N)nn2)C1 (stereo unspecified) | -31.1
C[C@@H]1C[C@H](C(F)(F)F)n2nc(C3CCN(C(=O)C(C)(C)C)CC3)cc2N1 | -32.8
CN1CCCC(Cc2cncc(C(=O)NC3CC3)c2)C1 (stereo unspecified) | -25.6
CC(C)NC(=O)NCc1nnc2n1C(C(=O)N(C)C)CC2 (stereo unspecified) | 5.45
O=c1[nH]c2ncccc2n1C1CCCC1 | 10.6
O=C(CN1CCCCC1)Nc1cc(C(F)(F)F)ccc1-n1cccc1 | 5.24
CCC(CC)(CNC(C)=O)NC(C)c1ccccc1 (stereo unspecified) | 4.99
Cc1cncc(C(=O)N(c2ccc(F)cn2)C2CCOCC2)c1 | 0.0591
COc1ccccc1CC1CCCN(C(=O)c2cn[nH]c2C)C1 (stereo unspecified) | 7.61
COC(=O)C1CCCCN1C(=O)c1ccccc1F (stereo unspecified) | 8.96
CN(C)C(CNC(=O)c1ccnc(-n2cncn2)c1)c1ccccc1 (stereo unspecified) | -130
CC(=O)N1CCC(NC(=O)CN2CCCc3c(F)ccc(C)c32)CC1 | -7.68

SMILES | cytotoxicity at 10 µM [%]
NC(=O)c1ccc(NC(=O)c2ccncc2F)cn1 | 6.48
Cc1nc(-c2ccc(CC(=O)N3CCN(C(=O)C4CC4)CC3)cc2)cs1 | 9.86
CCCn1nnnc1CSc1nccn1Cc1ccccn1 | 6.24
NC(=O)CN(CC1CCOC1)C1CC1 (stereo unspecified) | -14
Cn1ccc2c(C(=O)NCCCS(C)(=O)=O)cccc21 | -0.915
O=C(c1ccco1)N(CC(F)(F)F)C1CCCOC1 (stereo unspecified) | -19.5
O=C(NCc1ccc(N2CCCC2)nc1)N1CCc2sccc2C1 | -6.87
COc1ccc(F)cc1C(C)NC(=O)Nc1nncs1 (stereo unspecified) | 12.4
Cc1n[nH]c(C2CN(CC(=O)NCc3cccs3)CCO2)n1 (stereo unspecified) | -4.13
Cc1noc(C(C)N2CCN(CC(=O)N3CCCC3)CC2)n1 (stereo unspecified) | 0.678
COc1cccc(CC(=O)NCC(Cc2ccc(F)cc2)C(N)=O)c1 (stereo unspecified) | 4.78
CS(=O)(=O)c1cccc(C(=O)NCC2Cc3ccccc3O2)c1 (stereo unspecified) | -1.26
CN1CCN(C(=O)c2cnsn2)c2cc(F)ccc21 | -9.03
CCC(CNC(=O)c1nc(=O)[nH][nH]1)Oc1cccc(F)c1 (stereo unspecified) | -6.76
Cc1cc(F)ccc1NCC(=O)NCC(F)(F)F | -2.56
COc1ccc(C(N)=O)cc1NCc1noc(-c2ccsc2)n1 | 3.33
CC(C)CNC(=O)c1ccc(NC(=O)NCC2CC2)cc1Cl | 7.71
O=C(c1ccc(N2CCCC2)nn1)N1CCCc2ccc(F)cc21 | -1.7
